# Results reported in publication PMC6262783 (International Journal for Parasitology: Drugs and Drug …, 2018).
# Entries after “also recorded” stand apart in the source; their conditions may differ.
# Legend:
# [1] = test system: human foreskin fibroblasts (HFF); assay: Mammalian cell cytotoxicity screen; assay type: cell-based; settings: Fibroblast, 24 h, read-out: HFF IC50
# Summary of the method: (§1)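 HFF and U-20S were kept in DMEM with 10% heat-inactivated bovine serum, 2 mM L-glutamine, penicillin/streptomycin, 10% Medium 199 and gentamicin, at 36.5 °C with 5% CO2. Confluent cells (~20,000/well plated) were treated with 0–100 µM test compound for 24 h in duplicate. Alamar Blue (0.5 mM resazurin, 4 h, 37 °C) was read at ex 530/25, em 590/25; untreated cells defined 100% viability.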
# PRU T. gondii = assay: T. gondii growth inhibition in vitro screen, PRU-dTom strain; assay type: cell-based, Toxoplasma gondii; settings: for IC50: Toxoplasma gondii, 120 h, read-out: PRU T. gondii IC50; for activity against PRU T. gondii (in words): PRU strain
# Summary of the method: (§2)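 HFF (~20,000/well) were grown to confluence, then infected with dTomato-expressing tachyzoites: RH 2000/well for 24 h, or PRU 8000/well for 48 h, at 37 °C. Medium was replaced and test compound in DMSO added at 0–100 µM in duplicate, with pyrimethamine as positive control. Fluorescence (ex 530/25, em 590/25) was read over 5 days; IC50 was the concentration halving RFU at day 5.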
# [2] = test system: murine macrophages (NR-9456); assay: Mammalian cell cytotoxicity screen; assay type: cell-based; settings: Mus musculus, Macrophage, 24 h, read-out: NR-9456 IC50
# Summary of the method: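 Murine macrophages NR-9456 were maintained with added 1 mM sodium pyruvate and plated at ~20,000/well to confluence. They were exposed to 0–100 µM test compound for 24 h in duplicate. Resazurin (0.5 mM) was added for 4 h at 37 °C with 5% CO2, and fluorescence was read at ex 530/25, em 590/25. Viability was normalised to no-compound wells (100%).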
# [3] = test system: human osteosarcoma cells (U-20S); assay: Mammalian cell cytotoxicity screen; assay type: cell-based; settings: U2OS, 24 h, read-out: U2OS IC50
# Summary of the method: as §1
# [4] = test system: human embryonic kidney cells (HEK-293); assay: Mammalian cell cytotoxicity screen; assay type: cell-based; settings: HEK293, 24 h, read-out: HEK293 IC50
# Summary of the method: (§3)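 HEK-293 and HC-04 were kept in DMEM with 10% heat-inactivated bovine serum, 2 mM L-glutamine, penicillin/streptomycin and gentamicin (no Medium 199), at 36.5 °C with 5% CO2. Cells (~20,000/well) were grown to confluence, then treated with 0–100 µM test compound for 24 h in duplicate. Alamar Blue (0.5 mM resazurin, 4 h, 37 °C) was read at ex 530/25, em 590/25; viability was relative to untreated cells (100%).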
# [5] = test system: human liver cells (HC-04); assay: Mammalian cell cytotoxicity screen; assay type: cell-based; settings: HC04, 24 h, read-out: HCO4 IC50
# Summary of the method: as §3
# [6] = test system: Salmonella typhimurium (TA100 strain); assay: Bacterial reverse mutation assay; assay type: cell-based; settings: 0.75 μM (ca. 3x average T. gondii IC50)
# [7] = test system: RH-dTom tachyzoites in pre-treated HFF cells; assay: Host cell; assay type: cell-based, Toxoplasma gondii
# Summary of the method: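 HFF were grown to confluence in 96-well plates and exposed to 10 µM test compound for 24 h at 37 °C, in triplicate. Cells were washed twice with D10 medium, then infected with RH-dTom tachyzoites. Parasite growth was followed by fluorescence for 5 days post-infection and expressed relative to control.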
# RH-dTom tachyzoites = assay: Extracellular parasite pre-treatment assay; assay type: cell-based; settings: Toxoplasma gondii, read-out: parasite growth, % of control
# Summary of the method: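 RH-dTom tachyzoites were isolated from culture and resuspended in D10 medium at 10e6/mL. They were exposed to 10 µM test compound for 4 h, then centrifuged and washed twice. Confluent HFF in 96-well plates were infected with 2000 treated tachyzoites per well. Parasite growth was read by fluorescence at 5 days post-infection and expressed relative to control.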
# human albumin = human albumin (Homo sapiens, UniProt P02768); assay: Chromatography-based protein binding; assay type: in vitro ADME; settings: estimated by chromatographic method, human albumin column
# Summary of the method: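 Plasma protein binding was estimated chromatographically on a human albumin column. Retention was correlated against a standard series of compounds with known cPPB values.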
# [8] = Kinetic aqueous solubility by nephelometry; assay type: physicochemical; settings: PBS pH 6.5, pH 6.5, aqueous buffer, kinetic from dmso stock
# Summary of the method: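 Kinetic solubility was determined by nephelometry after 30 min at room temperature. A solubility range was reported.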
# [9] = Metabolic stability in human liver microsomes; assay type: in vitro ADME
# Summary of the method: (§4)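 Test compound (1 µM) was incubated with human or mouse liver microsomes (0.4 mg/mL protein) at 37 °C. Reactions were started with an NADPH-regenerating system and quenched at 2, 30 and 60 min. Remaining compound was quantified by LCMS to derive half-life, in vitro intrinsic clearance and predicted hepatic extraction ratio.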
# [10] = Metabolic stability in mouse liver microsomes; assay type: in vitro ADME
# Summary of the method: as §4
# RH T. gondii = assay: T. gondii growth inhibition in vitro screen, RH-dTom strain; assay type: cell-based, Toxoplasma gondii; settings: for activity against RH T. gondii (in words): primary screen
# Summary of the method: as §2
# ME49 strain T. gondii = assay: In vivo survivorship challenge in murine model; design: species or system Toxoplasma gondii
# Summary of the method: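 Female Swiss Webster mice, 2 months old, were infected intraperitoneally with 5000 ME49 tachyzoites. Dosing started simultaneously: test compound 5 mg/kg (n = 10), pyrimethamine 5 mg/kg (n = 20) or solvent (n = 24), IP once daily for 10 days. Vehicle was 5% DMSO, 47.5% propylene glycol, 47.5% Kollisolv. Mice were weighed daily; survival was followed over 40 d by Kaplan-Meier.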
# T. gondii = settings: ref Sanford et al., 2018; cited from earlier work
# human albumin, sequence (P02768 25-609): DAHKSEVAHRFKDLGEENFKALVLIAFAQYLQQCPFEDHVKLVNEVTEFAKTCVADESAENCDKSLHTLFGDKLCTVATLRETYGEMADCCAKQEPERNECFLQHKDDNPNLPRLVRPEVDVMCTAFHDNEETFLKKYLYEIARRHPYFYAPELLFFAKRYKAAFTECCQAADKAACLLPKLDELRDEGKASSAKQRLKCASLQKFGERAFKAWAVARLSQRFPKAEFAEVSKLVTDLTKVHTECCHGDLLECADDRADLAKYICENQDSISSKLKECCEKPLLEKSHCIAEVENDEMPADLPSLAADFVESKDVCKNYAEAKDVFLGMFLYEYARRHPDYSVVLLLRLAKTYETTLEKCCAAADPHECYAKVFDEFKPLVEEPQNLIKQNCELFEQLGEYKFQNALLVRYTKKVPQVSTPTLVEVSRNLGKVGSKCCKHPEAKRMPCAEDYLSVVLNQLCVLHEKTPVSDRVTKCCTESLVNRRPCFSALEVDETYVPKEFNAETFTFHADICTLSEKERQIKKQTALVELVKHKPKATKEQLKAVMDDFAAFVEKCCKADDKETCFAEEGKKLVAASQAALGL
structure (smiles),measurement,setting,value
"CC(C)(C)C1=CC(=NNC(=O)c2ccccc2)C=C(C(C)(C)C)C1=O [KGW15, N'-(3,5-di-tert-butyl-4-oxocyclohexa-2,5-dien-1-ylidene)benzohydrazide]",IC50,[1],> 100 µM
"Cc1ccc(C(=O)NN=C2C=C(C(C)(C)C)C(=O)C(C(C)(C)C)=C2)cc1 [KGW42, N'-(3,5-di-tert-butyl-4-oxocyclohexa-2,5-dien-1-ylidene)-4-methylbenzohydrazide]",IC50,[1],> 100 µM
"CC(C)(C)C1=CC(=NNC(=O)c2ccc(O)cc2)C=C(C(C)(C)C)C1=O [KGW43, N'-(3,5-di-tert-butyl-4-oxocyclohexa-2,5-dien-1-ylidene)-4-hydroxybenzohydrazide]",IC50,[1],> 100 µM
"CC(C)(C)C1=CC(=NNC(=O)c2ccc([N+](=O)[O-])cc2)C=C(C(C)(C)C)C1=O [KGW44, N'-(3,5-di-tert-butyl-4-oxocyclohexa-2,5-dien-1-ylidene)-4-nitrobenzohydrazide]",IC50,PRU T. gondii,0.99 µM
same,IC50,[1],> 100 µM
same,IC50,[2],> 100 µM
same,IC50,[3],> 100 µM
same,IC50,[4],> 100 µM
same,IC50,[5],> 100 µM
same,Ames Assay,[6],neither compound was mutagenic; also recorded: Negative
same,"parasite growth, % of control","[7]; HFF pre-treated 10 μM 24 h, washed, then infected, 5 days post-infection",no significant change in growth
same,activity at 10 µM,RH-dTom tachyzoites,60.3%
same,cPPB (% Bound),human albumin,84.3 % Bound
same,solubility kinetic at 30 min,[8],< 1.6 µg/mL
same,Predicted EH,[9],0.45
same,half-life at 1 μM,[9],1.38 h
same,microsomal CLint at 1 μM,[9],21 µL/min/mg
same,half-life at 1 μM,[10],0.15 h
same,microsomal CLint at 1 μM,[10],99 µL/min/mg
"CC(C)(C)C1=CC(=NNC(=O)c2c[nH]cn2)C=C(C(C)(C)C)C1=O [KGW45, N'-(3,5-di-tert-butyl-4-oxocyclohexa-2,5-dien-1-ylidene)-1H-imidazole-4-carbohydrazide]",activity against RH T. gondii (in words),RH T. gondii; RH strain,significantly weakened
same,IC50,[1],> 100 µM
"CC(C)(C)C1=CC(=NNC(=O)c2ccc(C#N)cc2)C=C(C(C)(C)C)C1=O [KGW54, 4-cyano-N'-(3,5-di-tert-butyl-4-oxocyclohexa-2,5-dien-1-ylidene)benzohydrazide]",IC50,"RH T. gondii; read-out: RH T. gondii IC50, RH-dTom tachyzoites in HFF, fluorescence, day 5",1.2 µM
same,IC50,PRU T. gondii,2.2 µM
same,IC50,[1],> 100 µM
"CC(C)(C)C1=CC(=NNc2ccc([N+](=O)[O-])cc2[N+](=O)[O-])C=C(C(C)(C)C)C1=O [KGW59, 2,6-di-tert-butyl-4-(2-(2,4-dinitrophenyl)hydrazineylidene)cyclohexa-2,5-dien-1-one]",IC50,PRU T. gondii,1.4 µM
same,IC50,[1],> 100 µM
same,IC50,[2],> 100 µM
same,IC50,[3],> 100 µM
same,IC50,[4],> 100 µM
same,IC50,[5],> 100 µM
same,Ames Assay,[6],neither compound was mutagenic; also recorded: Negative
same,activity at 10 µM,"[7]; Toxoplasma gondii, HFF, read-out: parasite growth, % of control",30.2%
same,solubility kinetic at 30 min,[8],< 1.6 µg/mL
same,Predicted EH,[9],0.38
same,half-life at 1 μM,[9],1.85 h
same,microsomal CLint at 1 μM,[9],16 µL/min/mg
same,Predicted EH,[10],0.50
same,half-life at 1 μM,[10],0.617 h
same,microsomal CLint at 1 μM,[10],46 µL/min/mg
same,survivorship (in words),ME49 strain T. gondii,significantly increased survivorship
"CCOc1ccc(C(=O)NN=C2C=C(C(C)(C)C)C(=O)C(C(C)(C)C)=C2)cc1 [KGW64, N'-(3,5-di-tert-butyl-4-oxocyclohexa-2,5-dien-1-ylidene)-4-ethoxybenzohydrazide]",activity against PRU T. gondii (in words),PRU T. gondii,only weakly active
"CC(C)(C)C1=CC(=NNC(=O)c2cccnc2)C=C(C(C)(C)C)C1=O [KGW65, N'-(3,5-di-tert-butyl-4-oxocyclohexa-2,5-dien-1-ylidene)nicotinohydrazide]",activity against PRU T. gondii (in words),PRU T. gondii,completely inactive
"CC(C)(C)C1=CC(=NNC(=O)C2CCCCC2)C=C(C(C)(C)C)C1=O [KGW66, N'-(3,5-di-tert-butyl-4-oxocyclohexa-2,5-dien-1-ylidene)cyclohexanecarbohydrazide]",activity against RH T. gondii (in words),RH T. gondii; RH strain,abolished activity
"Cc1ccc(C(=O)ON=C2C=C(C(C)(C)C)C(=O)C(C(C)(C)C)=C2)cc1 [KGW72, 2,6-di-tert-butyl-4-(((4-methylbenzoyl)oxy)imino)cyclohexa-2,5-dien-1-one]",reduction of potency relative to KG8,RH T. gondii; RH strain,6 fold
same,IC50,[1],> 100 µM
"CC1(C)CC(=NNC(=O)c2ccncc2)CC(C)(C)C1=O [KGW73, N'-(3,3,5,5-tetramethyl-4-oxocyclohexylidene)isonicotinohydrazide]",activity against RH T. gondii (in words),RH T. gondii; RH strain,inactive
same,IC50,[1],> 100 µM
NNC(=O)c1ccncc1 [isoniazid],activity against T. gondii in vitro (in words),T. gondii,inactive
